# hiPSC survival = enhancers of human iPSC single-cell survival; survival enhancement, % at 20 µM; hiPSC single-cell survival, ATPlite luminescence; 100% = ROCK inhibitor wells, 0% = DMSO; 360,000 tested, 0.044% active; AID 602274; in the data active = survival enhancement above about 18%;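 also: cells exposed to compounds for 16 hours before the ATP read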
# beta cell repl = induces beta-cell replication in MIN6 cells; MIN6 cells proliferation, ATPlite luminescence, 48 h; cells starved in 0.2% serum; 100% = growth in 10% serum; proliferation, % at 10 µM; 330,000 tested, 0.29% active; AID 2380;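 active = compounds whose signal lies at least 3.5 SD above the mean of all wells on their plate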;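 also: 0% = DMSO-treated cells in low-serum medium and 100% = 10% serum control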
# FLuc inh counter = inhibits firefly luciferase, flagging false hits in luciferase inhibition screens | P08659 | ATPLite firefly luciferase biochemical luminescence, 10 min | inhibition, % at 10 µM | 200,000 tested, 1.5% active | AID 1006;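 active = inhibition above about 50% when tested at 10 µM, limit read from the data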
# Target sequence (P08659 whole entry, looked up): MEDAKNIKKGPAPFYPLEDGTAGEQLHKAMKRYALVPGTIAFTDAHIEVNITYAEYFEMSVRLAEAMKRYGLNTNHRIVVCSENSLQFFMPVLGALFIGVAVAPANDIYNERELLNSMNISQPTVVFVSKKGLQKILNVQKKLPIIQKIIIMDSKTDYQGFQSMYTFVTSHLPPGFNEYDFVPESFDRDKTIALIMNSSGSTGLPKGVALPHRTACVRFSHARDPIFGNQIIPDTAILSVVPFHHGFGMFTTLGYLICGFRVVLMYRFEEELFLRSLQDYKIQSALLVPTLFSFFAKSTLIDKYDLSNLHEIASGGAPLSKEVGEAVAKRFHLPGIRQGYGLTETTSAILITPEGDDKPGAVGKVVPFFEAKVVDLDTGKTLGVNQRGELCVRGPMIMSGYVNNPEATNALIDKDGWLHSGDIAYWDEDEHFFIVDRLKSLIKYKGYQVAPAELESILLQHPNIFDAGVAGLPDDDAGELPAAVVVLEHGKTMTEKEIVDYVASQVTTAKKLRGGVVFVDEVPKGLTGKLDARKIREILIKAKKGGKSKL
# FLuc stim CS = firefly luciferase counter-screen for stimulation assays. activation factor at 10 µM. 200,000 tested, under 10 active. P08659. ATPlite luciferase biochemical, luminescence, 10 min; 0 = ATP-free wells, 1 = DMSO control. AID 1027;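 active = luciferase activation factor, scaled between plate controls, of at least 2 with compound at 10 µM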
#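 assay system = Luciferase/luciferin detection reagent, cell-free biochemical luciferase assay | also added = ATP substrate | times = 10 min post-reagent at room temperature | measured by = luminescence from luciferase reaction | measure = luciferase activation, seen as luminescence increase over controls | benchmarks = low control with PBS replacing ATP, high control enzyme plus ATP without compound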
# PPC-1+TRAIL kill = kills PPC-1 cancer cells in the presence of TRAIL. PPC-1 cells + TRAIL, ATPLite viability luminescence. cell killing (% activity), % at 4 µM or 5 µM. 220,000 tested, 0.41% active. AID 1443;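 active = cell killing above 50% in the first pass at 4 µM, then a duplicate retest at 5 µM averaging 50% or more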;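 also: plate controls were cells with TRAIL plus DMSO for no effect and medium-only wells lacking cells for full effect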
# C8 TRAIL sens = sensitizes caspase-8 expressing cells to TRAIL; inhibition (viability loss, TRAIL sensitization), % at 10 µM; 360,000 tested, 1% active; AID 624354; NB7+C8 cells + TRAIL, ATPlite viability luminescence;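 active = compounds causing at least 50% loss of cell viability in the single-dose screen, relative to plate controls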
# Active calls of the source: *; nt = no result shown. Hits are enriched below; roughly 1.8% of the tested compounds scored in any of these assays.
SMILES,hiPSC survival,beta cell repl,FLuc inh counter,FLuc stim CS,PPC-1+TRAIL kill,C8 TRAIL sens
C/C(=N\NC(=O)c1cc(C(C)C)[nH]n1)c1ccco1,-2.3,-3.1,79.0*,0.2,44.0,42.4
O=C(Nc1cccc(O)c1)c1noc2c1CCCCC2,-2.1,-3.5,86.1*,0.1,-2.3,59.5*
c1ccc(-c2[nH]ncc2CN2CCN(Cc3ccc4c(c3)OCO4)CC2)cc1,-0.2,-2.4,nt,nt,12.1,13.3
O=c1[nH]c(/C(=N\O)c2ccccc2)no1,8.7,-3.6,0.5,1,40.9,73.3*
Nn1c(COc2ccccc2F)nnc1SCC(=O)NC1CC1,0.9,-0.1,nt,nt,nt,-6.8
C(=N\Nc1ccccn1)/c1ccc2c(c1)OCCO2,-3.1,-2.2,78.2*,0.2,28.5,46.3
CCCN(CCC)C(=O)c1cc(S(=O)(=O)N2CCCCC2)c[nH]1,-0.6,-2.0,nt,nt,nt,3.0
O=C(Nc1sc2c(c1C(=O)O)CCCCC2)c1ccccc1,1.6,-5.4,71.8*,0.3,35.6,38.0
COc1ccc(OC)c(Nc2nc(N)nc(CCl)n2)c1,1.1,-4.0,nt,nt,3.5,92.0*
Cc1ccc(CNc2ncnc3ccc(-c4ccoc4C)cc23)o1,12.1,nt,nt,nt,nt,0.1
COC(=O)c1cc2c(n1S(=O)(=O)c1ccc(C)cc1)C(=O)C(=O)c1[nH]cc(C(=O)OCc3ccccc3)c1-2,-3.0,nt,nt,nt,nt,93.3*
O=C(c1ccc(C(F)(F)F)cc1)N1CCC(=O)N([C@H](COCc2ccc(Cl)cc2)Cc2ccccc2)CC1,-1.0,nt,nt,nt,nt,18.2
O=C(Nc1nccs1)c1ccc(-c2ccc(F)cc2)o1,-0.7,-4.2,78.1*,0.2,48.8,53.7*
O=c1c2cc(-c3ccccc3)sc2nc2n1CCC2,nt,-2.6,67.9*,0.3,44.9,nt
Cc1ccc(C)c(OCCCCN2CCNCC2)c1C,-0.8,-1.9,nt,nt,nt,14.3
CC(C)[C@H](CO)N(Cc1cccc(F)c1)c1nc(Nc2cccc(Cl)c2)c2ncn(C(C)C)c2n1,0.7,-8.7,nt,nt,12.0,12.0
CCOc1ccc(NC(=O)Nc2ccccc2C(N)=O)cc1,-0.7,-0.1,93.3*,0.1,-11.4,1.0
Cc1ccc(NC(=O)c2cc3ccccc3oc2=N)cc1,-0.4,-6.4,nt,nt,nt,49.1
CCn1nc(C)c([N+](=O)[O-])c1C(=O)NNC(=O)c1ccccc1Cl,0.5,-4.1,nt,nt,5.2,0.8
COc1ccc(N(C)C(=O)C2CCN(S(=O)(=O)c3cccc4nonc34)CC2)c(OC)c1,0.2,0.0,nt,nt,nt,26.0
C=CCNc1ncnc2c1cnn2-c1ccc(OC)cc1,-2.0,-3.6,59.0*,0.4,41.2,25.3
O=C(N[C@@H]1c2ccccc2CC[C@@H]1OCc1ccccc1)c1ccc(-c2ccccc2)cc1,4.6,nt,nt,nt,nt,24.6
O=C(CNC(=O)c1ccccc1Cl)NCC(c1cccs1)N1CCOCC1 (centres undefined),1.3,-3.2,nt,nt,nt,1.0
C/C(=N/NC(=O)c1cc(C(C)C)[nH]n1)c1cccs1,-2.2,-1.6,70.3*,0.3,23.5,24.7
COc1ccc(S(=O)(=O)c2ccc(OC)cc2)cc1,0.5,-1.2,-9.3,1.1,19.7,-5.5
SMILES,hiPSC survival,beta cell repl,FLuc inh counter,FLuc stim CS,PPC-1+TRAIL kill,C8 TRAIL sens
C=C1CC(COc2cc(=O)oc3ccccc23)(c2ccccc2)OC1=O (centres undefined),-3.5,nt,nt,nt,nt,93.3*
COc1cccc(CNC(=O)C2CCC(=O)N(CC3CCCCC3)C2)c1OC (centres undefined),0.5,-1.6,nt,nt,nt,-7.3
COc1ccc(C2CC(c3cccs3)=NN2C(=O)CSC2=NN3CCCC(=O)N=C3S2)cc1 (centres undefined),4.1,0.3,-6.8,1.1,14.0,26.8
CCOC(=O)c1oc2ccccc2c1COC(=O)CNC(=O)c1ccco1,-0.3,10.6,nt,nt,nt,-1.1
Cc1ccnc(NC(=O)c2ccc(OCC3CCCO3)cc2)c1 (centres undefined),-0.5,-7.1,nt,nt,nt,90.8*
C#CCSc1nnc(-c2ccc(OC)cc2)o1,-1.0,1.2,36.6,0.6,19.0,92.3*
Cc1nn(-c2ccccc2)c(Cl)c1/C=N/NC(=O)c1ccn[nH]1,-0.5,-6.3,nt,nt,nt,75.1*
N#Cc1c(NC(=O)c2cc(C3CC3)on2)sc2c1CCC2,6.2,-0.3,-4.5,1,20.0,17.4
Cc1cc(O)c2c(c1)C(=O)[C@@]13Oc4c5c(c(O)c6c(O)cc(C)cc46)C(=O)C[C@H](O)[C@H]5[C@@H]1[C@@H](O)CC(=O)C3=C2O,-1.0,nt,nt,nt,nt,-2.7
O=[N+]([O-])c1ccc(NN=Cc2cccc3ccccc23)nc1,-0.8,nt,nt,nt,nt,-2.0
Cc1cccc(-n2ncc3c(NC(C)C)ncnc32)c1,-3.4,-2.4,63.2*,0.4,31.0,66.4*
COc1ccc(S(=O)(=O)Nc2c(C)n(C)n(-c3ccccc3)c2=O)cc1Br,-0.4,-1.6,nt,nt,nt,-20.1
CCCCC(=O)Nc1c2c(nn1-c1ccc(C)cc1)CS(=O)(=O)C2,0.9,-2.5,nt,nt,nt,2.5
CCOc1ccc(NC(=O)c2nn(C)cc2Br)cc1,-4.1,-1.9,70.3*,0.3,41.0,46.0
Cc1nn(-c2ccccc2)c2[nH]c(=O)cc(C(F)F)c12,-0.5,-1.5,nt,nt,nt,-8.6
O=C(NC(=S)Nc1ccc2c(c1)OCCO2)c1ccccc1F,-0.7,-4.2,50.4*,0.5,10.0,22.7
CCC(=O)N1CCc2cc(S(=O)(=O)NC(C(=O)NC3CCCc4ccccc43)C(C)C)ccc21 (centres undefined),-0.9,0.0,-0.3,1,61.6*,8.3
Cc1ccc(S(=O)(=O)NC(=O)NC2=NC(C)(C)N(c3ccc(Cl)c(Cl)c3)C(N)=N2)cc1,0.4,nt,nt,nt,nt,81.6*
CCSc1nc(-c2ccc(OC)cc2)cc(-c2ccccc2)c1C#N,1.9,-5.9,-4.0,1,5.6,0.0
c1ccc(/N=C2\N=C(Nc3ccccn3)c3ccccc32)nc1,-0.2,-7.4,nt,nt,nt,48.1*
O=C(c1ccccc1)C1C(=O)c2ccccc2C1=O,1.7,-2.6,-3.4,1,-8.1,12.7
O=C1C(c2ccncc2)=C(O)c2ccccc21,-2.8,-3.4,83.1*,0.2,24.6,53.9*
O=C(N/N=C/c1cc(Cl)ccc1O)c1ccccc1Br,-1.4,-5.7,-2.4,1,20.5,52.5*
COc1ccc2[nH]c(C(=O)N/N=C/c3ccc(O)cc3O)cc2c1,-0.9,-2.6,nt,nt,nt,28.6
Cc1ccc(O)c(/C=N/NC(=O)c2[nH]ncc2Br)c1,2.2,0.0,74.0*,0.3,7.6,-5.8
COc1ccc(-c2nc3ccccc3n2OCC(=O)O)cc1,-3.2,-4.2,71.9*,0.3,46.7,40.3
COc1cc(CNc2nc3ccccc3n2Cc2ccccc2)ccc1O,-0.1,nt,nt,nt,nt,-5.6
O=C(NCCc1ccc(F)cc1)C(=O)Nc1cc2c3c(c1)CC(=O)N3CCC2,0.1,-3.6,nt,nt,nt,-14.8

# Screens (PubChem BioAssay)
